# Assay results: publication PMC2895766 (Journal of medicinal chemistry, 2010)
# Assays:
# mice = conditions: cited from earlier work
# [1] = system: α1*-, α3β4*-, α4β2-, or α4β4-nAChR; type: cell-based, human; conditions: highest concentration tested 100 μM
# [2] = target: human NE transporters [h(NET)] (Homo sapiens, UniProt P23975); test: Inhibition of [3H]norepinephrine uptake in HEK293 cells expressing hNET; type: cell-based; conditions: ratio of IC50 values
# α4β2-nAChR = α4β2-nAChR (Homo sapiens, UniProt P17787+P43681); test: 86Rb+ efflux assay, antagonism of carbamylcholine response, SH-EP1-hα4β2 cells; type: cell-based
# [3] = system: nicotine-mediated antinociception (tail-flick); test: Tail-flick test, blockade of nicotine-induced antinociception; type: in vivo; conditions: mice
# Outline: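 Mice got saline or test compound 15 min before nicotine (2.5 mg/kg s.c.) and were tested 5 min after nicotine. Radiant heat was applied to the upper tail with a 10 s cutoff, and a pre-treatment control latency (2–4 s) was taken for each mouse. Blockade was scored as %MPE = [(test − control)/(10 − control)] × 100 and expressed as AD50 in mg/kg.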
# human NE transporters [h(NET)], sequence (P23975 whole entry): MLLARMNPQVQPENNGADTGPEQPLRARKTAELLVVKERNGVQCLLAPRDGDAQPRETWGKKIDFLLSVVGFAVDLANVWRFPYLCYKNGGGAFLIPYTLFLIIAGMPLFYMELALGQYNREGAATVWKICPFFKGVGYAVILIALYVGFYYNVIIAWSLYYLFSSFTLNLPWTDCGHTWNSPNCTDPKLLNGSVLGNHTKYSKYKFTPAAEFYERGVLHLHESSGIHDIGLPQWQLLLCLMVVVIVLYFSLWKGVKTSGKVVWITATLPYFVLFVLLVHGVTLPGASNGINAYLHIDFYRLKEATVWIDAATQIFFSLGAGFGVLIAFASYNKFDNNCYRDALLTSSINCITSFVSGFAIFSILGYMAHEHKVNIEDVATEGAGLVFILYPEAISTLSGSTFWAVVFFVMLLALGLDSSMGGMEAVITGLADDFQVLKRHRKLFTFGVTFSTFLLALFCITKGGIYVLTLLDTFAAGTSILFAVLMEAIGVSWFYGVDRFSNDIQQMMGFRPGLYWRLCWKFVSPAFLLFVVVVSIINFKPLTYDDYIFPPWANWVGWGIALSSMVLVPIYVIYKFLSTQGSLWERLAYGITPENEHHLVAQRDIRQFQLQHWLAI
# α4β2-nAChR, sequence (P43681 29-627 limits assumed): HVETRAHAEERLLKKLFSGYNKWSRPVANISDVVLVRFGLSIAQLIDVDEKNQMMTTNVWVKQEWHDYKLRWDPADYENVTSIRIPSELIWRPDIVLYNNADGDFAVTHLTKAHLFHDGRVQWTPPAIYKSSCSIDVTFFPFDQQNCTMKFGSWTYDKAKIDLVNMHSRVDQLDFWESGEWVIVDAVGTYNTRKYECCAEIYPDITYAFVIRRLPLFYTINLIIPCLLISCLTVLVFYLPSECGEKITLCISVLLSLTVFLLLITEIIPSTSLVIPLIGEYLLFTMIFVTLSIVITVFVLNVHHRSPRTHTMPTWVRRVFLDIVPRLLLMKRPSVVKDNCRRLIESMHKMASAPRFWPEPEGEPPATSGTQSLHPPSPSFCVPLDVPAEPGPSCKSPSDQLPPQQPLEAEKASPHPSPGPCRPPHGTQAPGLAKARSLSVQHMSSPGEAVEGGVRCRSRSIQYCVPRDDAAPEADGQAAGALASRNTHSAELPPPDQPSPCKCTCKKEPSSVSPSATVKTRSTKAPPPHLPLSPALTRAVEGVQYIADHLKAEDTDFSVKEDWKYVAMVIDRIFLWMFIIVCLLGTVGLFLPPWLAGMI
# α4β2-nAChR, sequence (P17787 26-502): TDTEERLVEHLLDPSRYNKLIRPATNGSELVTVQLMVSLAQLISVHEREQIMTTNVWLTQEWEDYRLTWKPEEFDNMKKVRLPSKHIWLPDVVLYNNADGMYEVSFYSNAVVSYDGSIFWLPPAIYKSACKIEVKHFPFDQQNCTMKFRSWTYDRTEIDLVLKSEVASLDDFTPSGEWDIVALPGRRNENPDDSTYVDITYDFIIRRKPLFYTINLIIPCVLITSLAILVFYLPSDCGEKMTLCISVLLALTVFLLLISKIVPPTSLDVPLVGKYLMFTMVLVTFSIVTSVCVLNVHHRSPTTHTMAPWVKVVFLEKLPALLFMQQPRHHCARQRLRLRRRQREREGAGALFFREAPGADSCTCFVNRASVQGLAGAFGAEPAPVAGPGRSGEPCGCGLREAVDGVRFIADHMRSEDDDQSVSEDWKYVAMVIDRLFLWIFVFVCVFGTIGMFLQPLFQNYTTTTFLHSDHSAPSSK
SMILES,extent of antagonism at all nAChR subtypes tested [1],further results
C[C@H]1NC(C)(C)CO[C@]1(O)c1cccc(Cl)c1 (racemic) [racemic hydroxybupropion],,convulsions after i.p. administration (mice): induced convulsions
"C[C@H]1NC(C)(C)CO[C@]1(O)c1cccc(Cl)c1 [(2R,3R)-4a, (2R,3R)-2-(3-Chlorophenyl)-3,5,5-trimethylmorpholin-2-ol, reference compound]",full antagonist,
"C[C@@H]1NC(C)(C)CO[C@@]1(O)c1cccc(Cl)c1 [(2S,3S)-4a, (2S,3S)-2-(3-Chlorophenyl)-3,5,5-trimethylmorpholin-2-ol, reference compound]",full antagonist,times more potent than 2 in inhibiting NE uptake [2]: 7.7 times
"C[C@@H]1NC(C)(C)CO[C@@]1(O)c1cccc(F)c1 [Compound 4c, (2S,3S)-2-(3-Fluorophenyl)-3,5,5-trimethylmorpholin-2-ol]",block all nAChR function at an adequately high concentration,
"C[C@@H]1NC(C)(C)CO[C@@]1(O)c1cccc(Br)c1 [Compound 4d, (2S,3S)-2-(3-Bromophenyl)-3,5,5-trimethylmorpholin-2-ol]",block all nAChR function at an adequately high concentration,selectivity for inhibition of α4β2-nAChR over NE uptake inhibition (α4β2-nAChR): ~ 1.7 fold
"C[C@@H]1NC(C)(C)CO[C@@]1(O)c1cccc([N+](=O)[O-])c1 [Compound 4g, (2S,3S)-2-(3-Nitrophenyl)-3,5,5-trimethylmorpholin-2-ol]",block all nAChR function at an adequately high concentration,
"C[C@@H]1NC(C)(C)CO[C@@]1(O)c1cccc2ccccc12 [Compound 4q, (2S,3S)-2-(Naphthalen-1-yl)-3,5,5-trimethylmorpholin-2-ol]",,"fold higher activity in the tail-flick assay than (2S,3S)-4a [3]: ~ 5 fold"
"C[C@@H]1NC(C)(C)CO[C@@]1(O)c1ccc2ccccc2c1 [Compound 4r, (2S,3S)-2-(Naphthalen-2-yl)-3,5,5-trimethylmorpholin-2-ol]",,"fold higher activity in the tail-flick assay than (2S,3S)-4a [3]: ~ 5 fold"
"CCC[C@@H]1NC(C)(C)CO[C@@]1(O)c1cccc(Cl)c1 [Compound 4t, (2S,3S)-2-(3-Chlorophenyl)-5,5-dimethyl-3-propyl-morpholin-2-ol]",full antagonist,
